# Screening data as filed in PubChem BioAssay.
# Only some compounds are listed: those with a hit (about 2% of all), similar ones and a draw of the others.
# FLuc stim CS – FLuc activators, initial screening, artefact control for FLuc-dependent activation tests, biochemical, ATPlite luminescence; ATPlite luciferase biochemical, 10 min; 0 = ATP-free wells, 1 = DMSO control; activation factor at 10 µM; 200,000 tested, under 10 active; AID 1027, 2008;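 active means luciferase activation factor, scaled between plate controls, of at least 2 with compound at 10 µM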
# Target sequence (P08659 whole entry, looked up): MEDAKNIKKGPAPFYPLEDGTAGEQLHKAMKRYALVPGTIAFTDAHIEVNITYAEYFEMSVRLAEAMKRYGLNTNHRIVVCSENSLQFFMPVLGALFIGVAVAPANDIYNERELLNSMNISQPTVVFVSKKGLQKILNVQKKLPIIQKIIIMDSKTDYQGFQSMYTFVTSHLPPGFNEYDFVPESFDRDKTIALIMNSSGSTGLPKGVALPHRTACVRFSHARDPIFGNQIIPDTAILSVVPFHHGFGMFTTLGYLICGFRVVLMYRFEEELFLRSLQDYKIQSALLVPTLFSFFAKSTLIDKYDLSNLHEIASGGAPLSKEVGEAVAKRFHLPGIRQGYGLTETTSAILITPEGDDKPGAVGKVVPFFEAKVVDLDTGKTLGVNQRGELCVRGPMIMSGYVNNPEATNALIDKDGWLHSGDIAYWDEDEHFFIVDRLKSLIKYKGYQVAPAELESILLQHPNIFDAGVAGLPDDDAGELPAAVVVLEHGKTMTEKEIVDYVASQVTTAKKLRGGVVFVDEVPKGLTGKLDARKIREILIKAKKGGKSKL
#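 System: cell-free luciferase reagent; medium: PBS as buffer for the ATP substrate; doses: test compounds dosed from 2 mM stocks in 100% DMSO; incubation: 10 min, room temperature; measured by: luminescence from luciferase reaction; read-out: luciferase activation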
# PPC-1+TRAIL kill – compounds killing PPC-1 cancer cells with TRAIL present, primary screen, TRAIL potentiator project, ATPLite luminescence, uHTS. PPC-1 cells + TRAIL, ATPLite viability luminescence. cell killing (% activity), % at 4 µM or 5 µM. 220,000 compounds, 0.41% hits;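 active means cell killing above 50% in the first pass at 4 µM, then a duplicate retest at 5 µM averaging 50% or more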;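 further: plate controls were cells with TRAIL plus DMSO for no effect and medium-only wells lacking cells for full effect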
# HSP90 inh – HSP90 inhibitors, primary screen, cell lysate, luminescence; Heat shock protein HSP 90 (rabbit reticulocyte lysate; luciferase refolding); Rabbit reticulocyte lysate, luciferase refolding luminescence, 3 h; inhibition, % at 5.6 µM; 290,000 compounds, 0.91% hits; AID 1789, 2009;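 active means inhibition above the screen-wide mean plus 3 SD, computed separately per campaign, cut at about 16% in these data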;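 further: 0% = DMSO wells and 100% = 60 µM geldanamycin wells; inhibitors lower the luminescence because luciferase stays unfolded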
# FLuc inhib CS – firefly luciferase enzyme inhibitors, primary screen, artefact control for luciferase-based inhibitor screens, biochemical, luminescence, ATPLite. Luciferin 4-monooxygenase (Photinus pyralis), P08659. 10 min. inhibition, % at 10 µM. 200,000 compounds, 1.5% hits. AID 1006, 2008;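 active means inhibition above about 50% when tested at 10 µM, limit read from the data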
# C8 TRAIL sens – viability loss with TRAIL in NB7+C8 cells, primary screen, TRAIL sensitizer project, cell-based, ATPlite luminescence; inhibition (viability loss, TRAIL sensitization), % at 10 µM; 360,000 compounds, 1% hits; AID 624354, 2012;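 active means compounds causing at least 50% loss of cell viability in the single-dose screen, relative to plate controls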
# HSP90 inh confirm – HSP90 inhibitors, confirmation, cell lysate, luminescence | shares compounds with HSP90 inh | rabbit reticulocyte lysate, luciferase refolding luminescence, 3 h | inhibition, % at 5.9 µM | 2,300 compounds, 64% hits | AID 1846, 2009; in the data active means inhibition above about 18%;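 further: 0% = vehicle wells and 100% = reference inhibitor wells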
# FLuc counter – firefly luciferase inhibitors, HSP90 counter-screen, confirmation, artefact control for HSP90 inhibitor project, biochemical, luminescence, triplicate. shares compounds with HSP90 inh. purified native firefly luciferase. inhibition, % at 5.9 µM. 2,300 compounds, 48% hits. AID 1847, 2009;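 active means inhibition above the mean inhibition of all tested sample wells plus 3 SD, cut at about 10% in these data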;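 further: 0% = DMSO with luciferase and 100% = wells lacking luciferase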
# * marks the source's active call; other numbers are inactive results; / = no result given; ! = not confirmed by another sample.
SMILES,FLuc stim CS,PPC-1+TRAIL kill,HSP90 inh,FLuc inhib CS,C8 TRAIL sens,HSP90 inh confirm,FLuc counter
CN(C)c1ccc(-c2nc3cc(N)ccc3o2)cc1,/,/,30*,/,83*,55*,51*
CC1CCN(c2nc3ccc(C(=O)N4CCN(Cc5ccccc5)CC4)cc3s2)CC1,1,7,70*,-5,10,65*,10*
c1coc(C2Nc3ccccc3C3OCCC23)c1 (centres undefined),1,17,-8,3,8,/,/
S=C(Nc1ccccc1)Nc1nc2ccccc2n1CCOc1ccccc1,1.1,18,4,-9,4,/,/
CCN(CC)c1ccc(SS(=O)(=O)O)cc1,1,18,25*!,1,-29,69*,-9
O=S(=O)(Nc1ccc(C(O)(C(F)(F)F)C(F)(F)F)cc1)c1cccc2ccccc12,/,/,/,/,6,/,/
Cn1cnnc1SCC(=O)Nc1sc2c(c1C(N)=O)CCC2,1.1,-18,22*,-6,-5,5,-6
O=C(c1cc(-c2ccc(Cl)cc2Cl)on1)N1CCOCC1,0.3,14,30*,73*,57*,46*,43*
Cc1ccc(-c2nc(-c3ccncc3)no2)cc1C,/,/,21*,/,27,29*,25*
COc1ccccc1-c1cnc(C(O)c2cccc(F)c2)[nH]1 (centres undefined),/,/,/,/,7,/,/
Cc1nnc(SCC(=O)Nc2cc(-c3cc(C)c(C)cc3C)nn2-c2ccccc2)s1,1.1,26,3,-6,-4,/,/
O=C(O)c1ccc(NC(=S)NC(=O)c2cncc(Br)c2)cc1,/,/,51*,/,-7,25*,-2
CCCCn1c2c(c(=N)c3c1CCC3)CCC2,1,-3,2,1,12,/,/
COc1cccc(N2CCN(C(=O)c3ccc4nc(N5CCC(C)CC5)sc4c3)CC2)c1,/,15,74*,/,/,76*,54*
CC1(C)NC(=O)N(CCOc2cccc(Cl)c2Cl)C1=O,1,-6,18*,-2,4,-9,-9
CC(=O)N/N=C\c1cccc(OC/C=C/c2ccccc2)c1,/,/,21*,/,7,19*,-13
Cc1cccc(N(O)C(=O)Nc2cccc(Cl)c2)c1,/,/,26*,/,-5,62*,-17
Cc1ccccc1-c1nc2sc3c(c2c(=O)n1N)CCCC3,0.9,-2,38*,6,54*,37*,37*
Oc1c(N=Nc2ccccc2)sc2ccccc12,/,17,18*,/,44,48*,39*
CCNC(=S)N/N=C/c1ccccc1[N+](=O)[O-],1,19,20*,3,4,0,-3
CCCN(CC(=O)Nc1ccccc1C)C(=O)CSc1ccccc1C,/,/,/,/,-14,/,/
CC(O)CNCc1ccccc1C(F)(F)F (centres undefined),1,6,0,-5,-18,/,/
Oc1ccc(Br)cc1CNc1cccc2cccnc12,/,/,25*,/,-1,2,0
OC(COc1ccc(Cl)cc1)CN1CCN(c2ccccc2)CC1 (centres undefined),/,/,40*,/,10,-2,-6
CN1C(=O)C2(C(C#N)=C(N)N(c3ccc(Cl)cc3)C3=C2C(=O)CC(C)(C)C3)c2ccccc21 (centres undefined),1.1,26,37*,-6,-6,-3,-5
SMILES,FLuc stim CS,PPC-1+TRAIL kill,HSP90 inh,FLuc inhib CS,C8 TRAIL sens,HSP90 inh confirm,FLuc counter
CCOC(=O)c1csc(NC(=O)c2ccc(C#N)cc2)n1,1,-1,13,-4,-11,/,/
Cn1cccc1CC(=O)N/N=C/C=C/c1ccco1,1,29,2,5,10,/,/
O=C1C(C=NCc2ccncc2)=C(O)c2ccccc21,1,3,5,-2,-23,/,/
CC(=O)N(Cc1c(C)nn(-c2ccccc2)c1Cl)c1ccc(Cl)cc1,1.1,-8,1,-7,7,/,/
COc1cccc(CNC(=O)Cn2cccc2C(=O)c2ccccc2C)c1,/,/,-2,/,-1,/,/
C[C@@H]1CCCCO[C@@H](CN(C)S(=O)(=O)c2ccc(F)cc2)[C@@H](C)CN([C@H](C)CO)C(=O)c2cc(NC(=O)c3ccccc3)ccc2O1,/,/,/,/,21,/,/
CCOCC(=O)Nc1nc2ccc(C)cc2s1,0.8,9,5,23,15,/,/
COC(=O)[C@H](CC(C)C)NC(=O)CC[C@H]1O[C@@H](n2ccc(=O)[nH]c2=O)[C@H](O)[C@@H]1O,/,/,/,/,-18,/,/
CSc1nc2ccc(NC(=O)c3ccccn3)cc2s1,/,/,41*,/,82*,62*,57*
NNC(=S)NC1CC2CC1C1C=CCC21 (centres undefined),/,23,25*,/,-9,-4,-10
O=C(/C=C/Nc1ccc(Br)cc1F)c1ccccc1,0,80*,23*,96*,94*,84*,78*
COc1ccc(-c2cn3cccnc3n2)cc1NS(=O)(=O)c1ccccc1,0.9,18,3,10,-10,/,/
CCC(=O)N/N=C/c1ccc(OS(=O)(=O)c2ccccc2)cc1,1.1,-1,22*,-5,-6,-1,-4
CN(C)c1ccc(/C=C(\C#N)c2ccccn2)cc1,0,14,66*,97*,94*,84*,78*
CCc1ccc2nc(N(CCN(C)C)C(=O)c3ccc4ncsc4c3)sc2c1,/,/,28*,/,-1,23*,19*
COC1=C(Br)C(=O)c2ncccc2C1=O,/,/,/,/,5,/,/
CCCCCCn1cc(CN2CC(N3CCN(CCO)CC3)CS2(=O)=O)nn1 (centres undefined),/,/,/,/,-1,/,/
O=C(Nc1ccc2c(c1)OCCO2)C(C1CC1)N1CCN(c2ccc(C(F)(F)F)cn2)CC1 (centres undefined),/,/,/,/,-8,/,/
Cc1occc1C(=O)N/N=C/c1ccc2c(c1)OCO2,/,22,14,/,35,/,/
Cc1ccc2cc(NC(=O)c3ccccc3)ccc2n1,/,/,18*,/,58*,15,-3
CN(C)c1ccc(/C=c2\sc3n(c2=O)CCCN=3)cc1,0.2,29,18*,84*,62*,65*,52*
O=C(O)c1ccc(N/N=C/C2=C(N3CCOCC3)C(=C\c3ccccc3)/CC2)cc1,/,-1,18*,/,-1,3,2
CCNS(=O)(=O)c1ccc2nc(NC(=O)c3cccnc3)sc2c1,0.9,24,29*,14,8,3,-2
CC(C)(C)CC(=O)O/N=C(\N)c1ccccn1,0.5,25,21*,51*,36,35*,22*
Cc1nnc(N/N=C/c2ccc(-c3ccccc3F)o2)n1N,0.7,2,65*,28,4,18*,-11
